Measured values taken from ChEMBL document CHEMBL4680135, “Design, synthesis and biological evaluation of indole-2-carboxylic acid derivatives as IDO1/TDO dual inhibitors” (Eur J Med Chem, 2020).

Key:
[1] = biological target: Indoleamine 2,3-dioxygenase 1 (Homo sapiens, UniProt P14902); assay: Inhibition of recombinant human IDO1 assessed as reduction in kynurenine formation using L-tryptophan as substrate incubated for 45 mins by microplate reader assay
[2] = biological target: Tryptophan 2,3-dioxygenase (Homo sapiens, UniProt P48775); assay: Inhibition of recombinant human TDO assessed as reduction in kynurenine formation using L-tryptophan as substrate incubated for 45 mins by microplate reader assay
Outline: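 Purified recombinant human TDO (0.05 μM) in 100 mM potassium phosphate pH 6.5 with 40 mM neutralized ascorbate, 200 μg/mL catalase, 20 μM methylene blue, L-Trp substrate and compound; 37 °C, 45 min. Stopped with 30% TCA, 65 °C 15 min, then 2% p-dimethylaminobenzaldehyde in acetic acid; absorbance 490 nm; IC50 by curve fitting.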

Chain of Indoleamine 2,3-dioxygenase 1 (P14902 whole entry): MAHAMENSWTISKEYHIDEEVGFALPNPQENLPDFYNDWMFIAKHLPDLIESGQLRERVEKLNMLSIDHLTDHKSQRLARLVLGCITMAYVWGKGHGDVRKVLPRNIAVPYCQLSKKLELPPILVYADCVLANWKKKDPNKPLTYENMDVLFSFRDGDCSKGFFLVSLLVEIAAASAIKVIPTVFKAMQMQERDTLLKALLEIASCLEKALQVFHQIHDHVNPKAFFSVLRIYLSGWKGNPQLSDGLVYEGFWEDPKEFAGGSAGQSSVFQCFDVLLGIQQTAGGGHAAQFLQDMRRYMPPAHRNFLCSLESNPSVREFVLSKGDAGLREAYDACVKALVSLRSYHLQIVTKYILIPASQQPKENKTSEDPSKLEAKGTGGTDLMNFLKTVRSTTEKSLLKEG
Chain of Tryptophan 2,3-dioxygenase (P48775 whole entry): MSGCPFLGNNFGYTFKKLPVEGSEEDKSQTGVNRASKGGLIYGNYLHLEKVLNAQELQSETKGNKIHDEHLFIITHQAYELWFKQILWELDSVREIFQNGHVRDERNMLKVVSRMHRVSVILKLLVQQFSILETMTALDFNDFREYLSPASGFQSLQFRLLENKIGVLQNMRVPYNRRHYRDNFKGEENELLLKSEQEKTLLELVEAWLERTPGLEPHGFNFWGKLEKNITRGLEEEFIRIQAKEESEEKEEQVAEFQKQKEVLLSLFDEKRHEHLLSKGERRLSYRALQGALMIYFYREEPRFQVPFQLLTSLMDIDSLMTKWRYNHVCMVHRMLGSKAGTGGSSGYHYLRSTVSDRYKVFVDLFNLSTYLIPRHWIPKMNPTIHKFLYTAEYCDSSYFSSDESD

Compound | IC50 [1] | IC50 [2]
COc1cc(Nc2ccc(F)c3[nH]c(C(=O)O)cc23)cc(OC)c1OC | 22.2 µM | 23.3 µM
Cc1cc(Nc2ccc(F)c(Cl)c2)c2cc(C(=O)O)[nH]c2c1 | 35.6 µM | 22.5 µM
O=C(O)c1cc2c(Nc3ccc(F)c(Cl)c3)cc(Cl)cc2[nH]1 | > 100 µM | –
O=C(O)c1cc2c(Nc3ccc(C(F)(F)F)c(Cl)c3)ccc(F)c2[nH]1 | > 100 µM | –
O=C(O)c1cc2c(Nc3ccc(F)c(Cl)c3)cccc2[nH]1 | > 100 µM | –
COc1cc(Nc2ccc(F)c3[nH]c(C(=O)O)cc23)ccc1F | 54.4 µM | 31.4 µM
COc1cc(Nc2ccc(F)c(Cl)c2)c2cc(C(=O)O)[nH]c2c1 | > 100 µM | –
O=C(O)c1cc2c(Nc3ccc(F)c(Br)c3)ccc(F)c2[nH]1 | 9.93 µM | 10.5 µM
O=C(O)c1cc2c(Nc3ccc(F)c4[nH]ccc34)ccc(F)c2[nH]1 | > 100 µM | –
CC(=O)Nc1cc(Nc2ccc(F)c(OC(C)C)c2)c2cc(C(=O)O)[nH]c2c1 | 3.09 µM | 6.46 µM
CCNC1=C/C(=N\c2ccc(F)c(Cl)c2)c2cc(C(=O)O)[nH]c2C1=O | 0.018 µM | 0.025 µM
Cc1ccc(Nc2ccc(F)c(Cl)c2)c2cc(C(=O)O)[nH]c12 | > 100 µM | –
Fc1ccc(Nc2ccc(F)c3[nH]ccc23)cc1Cl | > 100 µM | –
CC(=O)Nc1cc(Nc2ccc(OC(F)(F)F)cc2)c2cc(C(=O)O)[nH]c2c1 | 23.7 µM | 5.71 µM
O=C(O)c1cc2c(NCc3ccc(F)c(Cl)c3)ccc(F)c2[nH]1 | > 100 µM | –
CC(=O)Nc1cc(Nc2cccc3[nH]ncc23)c2cc(C(=O)O)[nH]c2c1 | 7.52 µM | 6.78 µM
O=C(Nc1ccc(F)c(Cl)c1)Nc1ccc(F)c2[nH]c(C(=O)O)cc12 | > 100 µM | –
O=C(O)c1cc2c(Nc3ccc(F)c(F)c3)ccc(F)c2[nH]1 | > 100 µM | –
O=C(O)c1cc2c(Nc3ccc(Cl)c(Cl)c3)ccc(F)c2[nH]1 | > 100 µM | –
N#Cc1ccc(Nc2ccc(F)c(Cl)c2)c2cc(C(=O)O)[nH]c12 | > 100 µM | –
COc1ccc(Nc2cc(NC(C)=O)cc3[nH]c(C(=O)O)cc23)cc1 | 1.71 µM | 3.01 µM
CC(=O)Nc1cc(Nc2ccc(F)c(F)c2)c2cc(C(=O)O)[nH]c2c1 | 1.17 µM | 1.55 µM
O=C(O)c1cc2c(Nc3cc(Br)ccc3F)ccc(F)c2[nH]1 | 28.1 µM | 41.4 µM

Compound | IC50 [1] | IC50 [2]
CC(=O)Nc1cc(Nc2ccc(F)c(OCC(F)(F)F)c2)c2cc(C(=O)O)[nH]c2c1 | 4.62 µM | 9.63 µM
CC(=O)Nc1cc(Nc2ccc(F)c(Cl)c2)c2cc(C(=O)O)sc2c1 | > 100 µM | –
O=C(O)c1cc2c(Nc3ccc(F)c(Cl)c3)cc([N+](=O)[O-])cc2[nH]1 | > 100 µM | > 100 µM
N#Cc1cc(Nc2ccc(F)c3[nH]c(C(=O)O)cc23)ccc1F | > 100 µM | –
CC(=O)Nc1cc(Nc2ccc(F)cn2)c2cc(C(=O)O)[nH]c2c1 | 10.8 µM | 11.7 µM
COc1ccc(Nc2ccc(F)c3[nH]c(C(=O)O)cc23)cc1Cl | > 100 µM | –
O=C(O)c1cc2c(C(=O)Nc3ccc(F)c(Cl)c3)ccc(F)c2[nH]1 | > 100 µM | –
O=C(Cc1ccc(F)c(Cl)c1)Nc1ccc(F)c2[nH]c(C(=O)O)cc12 | > 100 µM | –
O=C(O)c1cc2c(Nc3cccc4[nH]ccc34)ccc(F)c2[nH]1 | > 100 µM | –
O=C(O)c1cc2c(Nc3ccc(F)c(Cl)c3)ccc(F)c2[nH]1 | 40.7 µM | 99.2 µM
COc1cc(Cl)cc(Nc2ccc(F)c3[nH]c(C(=O)O)cc23)c1 | > 100 µM | –
CCNc1cc(Nc2ccc(F)c(Cl)c2)c2cc(C(=O)O)[nH]c2c1 | 1.75 µM | 3.53 µM
COc1ccc(Nc2cc(NC(C)=O)cc3[nH]c(C(=O)O)cc23)nc1 | 4.73 µM | 5.27 µM
O=C(NO)c1cc2c(Nc3ccc(F)c(Cl)c3)ccc(F)c2[nH]1 | > 100 µM | –
Cn1c(C(=O)O)cc2c(Nc3ccc(F)c(Cl)c3)ccc(F)c21 | > 100 µM | –
COc1ccc(Nc2ccc(F)c(Cl)c2)c2cc(C(=O)O)[nH]c12 | 32.4 µM | 19.5 µM
O=C(O)c1cc2c(Sc3ccc(F)c(Cl)c3)ccc(F)c2[nH]1 | > 100 µM | –
CC(=O)Nc1cc(Nc2ccc(F)c(C3CC3)c2)c2cc(C(=O)O)[nH]c2c1 | 2.95 µM | 5.45 µM
N#Cc1cc2c(Nc3ccc(F)c(Cl)c3)ccc(F)c2[nH]1 | > 100 µM | –
OCc1cc2c(Nc3ccc(F)c(Cl)c3)ccc(F)c2[nH]1 | > 100 µM | –
O=C(O)c1cc2c(Nc3ccc(F)c(Cl)c3)ccc(Cl)c2[nH]1 | > 100 µM | –
CC(=O)Nc1cc(Nc2ccc(OC(F)F)cc2)c2cc(C(=O)O)[nH]c2c1 | 3.18 µM | 5.5 µM
CC(=O)Nc1cc(Nc2ccc(F)c(OCC3CC3)c2)c2cc(C(=O)O)[nH]c2c1 | 3.11 µM | 4.09 µM

Compound | IC50 [1] | IC50 [2]
O=C(O)c1cc2c(Nc3ccc(OC(F)(F)F)c(Cl)c3)ccc(F)c2[nH]1 | > 100 µM | –
N#Cc1cc(Nc2ccc(F)c(Cl)c2)c2cc(C(=O)O)[nH]c2c1 | > 100 µM | > 100 µM
O=C(O)c1cc2c(Nc3ccc(F)c(Cl)c3)cc(F)cc2[nH]1 | > 100 µM | –
COc1ccc(Nc2cc(NC(C)=O)cc3[nH]c(C(=O)O)cc23)cn1 | 3.41 µM | 3.62 µM
Cc1cc(Nc2ccc(F)c(Cl)c2)c2cc(C(=O)O)n(C)c2c1 | > 100 µM | –
CC(=O)Nc1cc(Nc2ccc(F)nc2)c2cc(C(=O)O)[nH]c2c1 | 38.5 µM | 46.1 µM
CC(=O)Nc1cc(Nc2ccc(F)c(OCc3ccccc3)c2)c2cc(C(=O)O)[nH]c2c1 | 10 µM | 5.24 µM
CC(=O)Nc1ccc(Nc2ccc(F)c(Cl)c2)c2cc(C(=O)O)[nH]c12 | > 100 µM | –
COc1ccc(C(=O)O)c(Nc2ccc(F)c3[nH]c(C(=O)O)cc23)c1 | > 100 µM | –
O=C(O)c1cc2c(Nc3ccc(F)c(OC(F)(F)F)c3)ccc(F)c2[nH]1 | 16.3 µM | 16.5 µM
O=C(O)c1cc2c(Nc3ccc(F)c4[nH]c(C(=O)O)cc34)ccc(F)c2[nH]1 | 2.72 µM | 3.48 µM
CCOc1cc(Nc2cc(NC(C)=O)cc3[nH]c(C(=O)O)cc23)ccc1F | 2.2 µM | 5.13 µM
CC(=O)Nc1cc(Nc2ccc(F)c(-c3ccsc3)c2)c2cc(C(=O)O)[nH]c2c1 | 3.89 µM | 2.53 µM
CC(=O)Nc1cc(Nc2ccc(F)c(C)c2)c2cc(C(=O)O)[nH]c2c1 | 1.83 µM | 1.7 µM
Cc1cc2c(Nc3ccc(F)c(Cl)c3)ccc(F)c2[nH]1 | > 100 µM | –
CC(=O)Nc1cc(Nc2ccc(F)c(Oc3ccccc3)c2)c2cc(C(=O)O)[nH]c2c1 | 5.83 µM | 1.44 µM
N/C(=N\O)c1cc2c(Nc3ccc(F)c(Cl)c3)ccc(F)c2[nH]1 | > 100 µM | –
CC(=O)Nc1cc(Nc2ccc(F)c(Cl)c2)c2cc(C(=O)O)[nH]c2c1 | 8.4 µM | 8.48 µM
O=C(Nc1ccc(F)c2[nH]c(C(=O)O)cc12)c1ccc(F)c(Cl)c1 | > 100 µM | –
COc1cc(Nc2ccc(F)c3[nH]c(C(=O)O)cc23)cc(C(F)(F)F)c1 | > 100 µM | –
O[C@H](C[C@H]1c2c(F)cccc2-c2cncn21)[C@H]1CC[C@H](O)CC1 [NAVOXIMOD] | – | 0.8 µM
O=C(O)c1cc2c(Nc3ccc(F)c(Cl)c3)ccc([N+](=O)[O-])c2[nH]1 | > 100 µM | –
NC(=O)c1cc2c(Nc3ccc(F)c(Cl)c3)ccc(F)c2[nH]1 | > 100 µM | –
